OXTR ag – human OXTR agonists, primary screen, fluorescence, CHO-OTR cells, Fluo-8 calcium. activation, % at 3 µM. AID 2435, 2010. actives 0.32% (n = 320,000). Oxytocin receptor (Homo sapiens), P30559. Fluo-8 calcium fluorescence; normalized: DMSO 0%, oxytocin 100%;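 active = activation above the mean of all tested compounds plus 3 SD, cutoff set per screening run, cut at about 20% in these data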;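 note: peak over basal fluorescence ratio from a 100 s FLIPR kinetic read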
Target sequence (P30559 whole entry, looked up): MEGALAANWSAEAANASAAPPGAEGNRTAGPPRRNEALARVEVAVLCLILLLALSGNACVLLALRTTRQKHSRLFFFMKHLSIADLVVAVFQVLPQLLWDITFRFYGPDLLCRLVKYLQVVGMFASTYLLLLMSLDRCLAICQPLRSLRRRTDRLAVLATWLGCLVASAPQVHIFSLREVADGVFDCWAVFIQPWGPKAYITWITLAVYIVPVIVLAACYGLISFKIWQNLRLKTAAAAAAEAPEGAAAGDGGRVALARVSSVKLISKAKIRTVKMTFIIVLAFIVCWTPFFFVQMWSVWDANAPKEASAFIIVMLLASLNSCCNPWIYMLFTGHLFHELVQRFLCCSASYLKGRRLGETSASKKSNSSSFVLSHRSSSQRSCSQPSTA
OXTR potentiate – human OXTR potentiators, primary screen, fluorescence, CHO-OTR cells, Fluo-8 calcium; Fluo-8 calcium fluorescence, potentiator mode; 0% = oxytocin EC15, 100% = EC100; activation, % at 3 µM; actives 0.061% (n = 320,000); AID 2445, 2010;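 active = activation above that plate's cutoff, the mean activation of tested compounds plus 3 SD, cut at about 6.6% in these data, passing the limit was not always enough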
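Material: CHO-OTR cells, human receptor; compound dosing: single dose, 3.0 µM nominal final compound concentration; schedule: 6 min compound pre-incubation at room temperature, 100 s kinetic read; measured by: kinetic Fluo-8 calcium fluorescence; read-out basis: % activation vs EC15 and EC100 oxytocin; controls: EC15 oxytocin alone as 0%, 75 nM oxytocin as 100%; replicates: singlicate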
TAAR1 antagonist – human TAAR1 antagonists, primary screen, Fluo-8 calcium fluorescence, CHO RD-HGA16 cells; antagonist; inhibition, % at 3 µM; actives 1.5% (n = 360,000);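 active = inhibition above a per-plate cutoff, the mean inhibition of test compounds on that plate plus 3 SD, cut at about 49% in these data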
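System: RD-HGA16 CHO cells with stable hTAAR1 and Gα16 | Probe or stimulus: EC80 β-phenethylamine stimulus | Dosing: 3 µM, single point | Times: Dye loading 75 min at 37 °C, then 30 min room temperature | Measured by: Fluo-8 calcium-sensitive fluorescence | Read-out basis: % inhibition of agonist calcium response | Replicates: n of 1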
TAAR1 ag – human TAAR1 agonists, primary screen, Fluo-8 calcium fluorescence, CHO RD-HGA16 cells; Trace amine-associated receptor 1 (Homo sapiens), Q96RJ0; vehicle wells 0%, saturating PEA agonist 100%; activation, % at 3 µM; actives 0.99% (n = 360,000);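 active = activation above the mean activation of all test compounds in the run plus 3 SD, cut at about 38% in these data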
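Assay system: CHO-derived RD-HGA16 cells with stable Gα16 and human TAAR1; timing: 17-24 h seeding, 75 min 37 °C dye, 30 min RT; read-out: % activation from peak over basal fluorescence ratio, DMSO-to-PEA scaled; measured by: kinetic Fluo-8 calcium fluorescence; benchmarks: low control DMSO, high control PEA (EC100); doses: 3 µM single concentration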
V1R ag counter – agonists of human V1a receptor, primary screen, counter-screen for OXTR agonist project, fluorescence, CHO-V1R cells; Vasopressin V1a receptor (Homo sapiens), P37288; Fluo-8 calcium fluorescence, agonist mode; 0% DMSO, 100% 3 nM vasopressin; activation, % at 3 µM; actives 0.25% (n = 320,000);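 active = activation above the mean activation of all tested compounds plus 3 SD, per screening run, cut at about 20% in these data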;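 note: signal is peak over basal fluorescence ratio across a 100 second FLIPR read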
TAAR1 ag confirm – human TAAR1 agonists, retest of hits, confirmation, Fluo-8 calcium fluorescence, CHO RD-HGA16 cells; shares compounds with TAAR1 ag; scaled: DMSO 0%, maximal phenethylamine 100%; activation, % at 3 µM; actives 82% (n = 2,400); AID 651783, 2012;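 active = activation above a cutoff set at the run's mean compound activation plus 3 SD, cut at about 39% in these data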
Ga16 nonsel ag – nonselective calcium mobilization agonists, CHO-Ga16 cells, counter-screen for hTAAR1 agonist project, cell-based, fluorescence, CHO-Ga16 parental line | shares compounds with TAAR1 ag | Fluo-8 calcium fluorescence; normalized to maximal ATP response, DMSO zero | activation, % at 3 µM | actives 50% (n = 2,400) | AID 651787, 2012;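 active = activation above the run cutoff, the mean activation over all tested wells plus 3 SD, cut at about 12% in these data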
TAAR1 desensitize – TAAR1 desensitization by agonist hits, confirmation, counter-screen for TAAR1 agonist project, cell-based, fluorescence, tachyphylaxis | shares compounds with TAAR1 ag | CHO RD-HGA16 hTAAR1, Fluo-8 calcium, beta-PEA response inhibition | inhibition, % at 3 µM | actives 46% (n = 2,400);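 active = inhibition above the run cutoff, the mean inhibition of all test compounds plus 3 SD, cut at about 49% in these data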;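 note: beta-PEA stimulus applied at its EC80; loss of beta-PEA calcium signal after compound pretreatment read as receptor desensitization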
Ga16 nonsel ant – inhibition of ATP-evoked calcium response in CHO-Ga16 cells, counter-screen for TAAR1 agonist project, cell-based, fluorescence; shares compounds with TAAR1 ag; CHO-Ga16 ATP-induced calcium, Fluo-8 fluorescence; inhibition, % at 3 µM; actives 39% (n = 2,400); AID 651952, 2012;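 active = inhibition above the plate's mean compound inhibition plus 3 SD, computed per plate, cut at about 22% in these data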
Hits are given with their value; - = inactive; . = no result given. Sampled rows, rich in hits. Any-hit rate of the full collection: about 2.3%.

SMILES | OXTR ag | OXTR potentiate | TAAR1 antagonist | TAAR1 ag | V1R ag counter | TAAR1 ag confirm | Ga16 nonsel ag | TAAR1 desensitize | Ga16 nonsel ant
C[C@@H]1CN([C@@H](C)CO)C(=O)CCCn2nncc2CO[C@H]1CN(C)CC1CC1 | . | . | - | - | . | . | . | . | .
COc1ccc(NC(=O)Cn2nnc(-c3ccccc3F)n2)cc1Cl | - | - | - | 57 | - | - | - | - | -
O=C(c1ccc2ccccc2c1O)N1CCCCC1 | . | . | - | - | . | . | . | . | .
c1ccc(C2(CN3CCNC[C@H]3Cc3cccc4ccccc34)CC2)cc1 | - | - | - | 44 | - | 47 | 19 | - | 26
O=[N+]([O-])c1cc(/C=N\Nc2nc(-c3ccccc3)cs2)ccc1O | - | - | - | 69 | - | 44 | 53 | - | 29
CCN(CC(=O)Nc1ccccc1OC)C(=O)c1ccc(N(C)S(=O)(=O)c2ccc(C)cc2)cc1 | - | - | - | - | - | . | . | . | .
COc1cc(C(=O)NNC(=S)NC(=O)c2ccc(Cl)cc2)cc(OC)c1OC | 37 | - | 86 | 141 | 34 | 93 | 84 | 67 | 43
CCOc1ccc(OCCC(=O)N2CCN(S(=O)(=O)c3ccc(OCC)cc3)CC2)cc1 | - | - | - | - | - | . | . | . | .
CCc1nc2ccc(C(=O)NCc3ccccc3OC)cn2c1N(CC)Cc1cccc(Br)c1 | . | . | - | - | . | . | . | . | .
c1ccc(Nc2ccc3c4c(cccc24)CC3)cc1 | - | - | - | - | - | . | . | . | .
COC(=O)[C@@]1(Cc2ccc(F)cc2)[C@H]2c3cc(C(=O)N(C)C)n(Cc4ccc(C)o4)c3C[C@H]2CN1C(=O)c1ccccc1 | . | . | - | - | . | . | . | . | .
COc1ccccc1C(=O)NC(=S)NNC(=O)c1sc2ccccc2c1Cl | 46 | - | 74 | 117 | 25 | 166 | 124 | 106 | 87
CN1CCN(c2ccc(NC(=O)c3cccc(OCc4ccccc4)c3)cc2)CC1 | - | - | - | 54 | - | 60 | - | 71 | -
O=C(NCc1ccccn1)c1nc(Cn2ccc([N+](=O)[O-])n2)no1 | - | - | - | - | - | . | . | . | .
CCN(CC(=O)Nc1cc(Cl)ccc1C)C(=O)CCc1nc2ccccc2c(=O)[nH]1 | - | - | - | - | - | . | . | . | .
Cc1cccc(NC(=O)C(=O)NCc2ccc3c(c2)OCO3)c1C | - | - | - | 56 | - | - | - | - | -
CC(Cc1cccs1)NC(=O)Nc1ccc(F)cc1 (centres undefined) | - | - | - | 49 | - | 82 | - | - | -
CC1C(=O)N2CCCc3cc(S(=O)(=O)NCCc4ccccc4)cc1c32 (centres undefined) | - | - | - | 52 | - | 67 | - | - | -
O=C(O)C1C2CCC(C2)C1C(=O)NCCc1cccc(Cl)c1 (centres undefined) | - | - | 86 | 76 | - | 88 | - | 73 | -
